# According to ChEMBL document CHEMBL1142787, “Bicyclic nucleoside inhibitors of Varicella-Zoster virus: the effect of branching in the p-alkylphenyl side chain” (Bioorg Med Chem Lett, 2005):
# Key:
# [1] = Effective concentration required to reduce Varicella Zoster virus OKA plaque formation by using DMSO as solvent; type: functional, Human alphaherpesvirus 3
# [2] = Minimal cytotoxic concentration required to alter microscopically detectable cell morphology; type: functional
# Summary of the method: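 Cell morphology scored by microscopy; compounds dissolved in neat DMSO, then diluted in biological media to stock solutions of ca. 50–200 μM with 1% DMSO; MCC recorded as the minimal concentration that alters microscopically detectable morphology.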
# [3] = Effective concentration required to reduce thymidine kinase-Varicella Zoster virus YS/R plaque formation by using DMSO as solvent; type: functional, Human alphaherpesvirus 3
# [4] = test system: HEL (human embryonic lung fibroblasts); test: Cytotoxic concentration required to inhibit Hel cell growth by using DMSO as solvent
smiles,measurement,setting,value
Nc1nc2c(ncn2COCCO)c(=O)[nH]1 [ACYCLOVIR],EC50,[1],1500 nM
same,MCC,[2],> 200 µM
same,EC50,[3],53 µM
same,CC50,[4],> 400 µM
